From PubChem
CHRM5 antagonist: CHRM5 antagonism in calcium assay; inhibition, % at 3 µM; CHO-hM5 cells, Fluo-8 calcium fluorescence, ACh EC80; 360,000 tested, 0.59% active; AID 624040;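 active = inhibition above a per-plate cutoff, the mean of that plate's test compounds plus 3 SD, cut at about 27% in these data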;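 also: 0% = acetylcholine EC80 with DMSO and 100% = DMSO without agonist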
Target sequence (P08912 whole entry, looked up): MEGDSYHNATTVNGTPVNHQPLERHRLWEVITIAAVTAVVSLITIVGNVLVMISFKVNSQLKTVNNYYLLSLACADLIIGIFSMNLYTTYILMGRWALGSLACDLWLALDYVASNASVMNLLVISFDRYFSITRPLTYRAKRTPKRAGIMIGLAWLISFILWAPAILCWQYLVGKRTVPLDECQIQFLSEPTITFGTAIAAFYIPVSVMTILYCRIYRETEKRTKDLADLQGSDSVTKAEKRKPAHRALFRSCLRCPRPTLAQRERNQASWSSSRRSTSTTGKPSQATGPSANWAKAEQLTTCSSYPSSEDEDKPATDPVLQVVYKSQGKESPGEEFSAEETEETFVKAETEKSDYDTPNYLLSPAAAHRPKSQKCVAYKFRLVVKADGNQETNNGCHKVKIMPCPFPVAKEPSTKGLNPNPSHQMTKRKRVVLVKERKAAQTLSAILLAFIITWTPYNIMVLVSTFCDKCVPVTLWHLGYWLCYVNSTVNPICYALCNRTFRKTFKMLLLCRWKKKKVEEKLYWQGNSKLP
CHRM1 agonist: agonists of human M1 muscarinic receptor; P11229; CHO-K1 hM1, Fluo-8 calcium fluorescence, agonist mode; 0% DMSO, 100% acetylcholine EC100; activation, % at 3 µM; 360,000 tested, 0.33% active; AID 588814;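 active = activation above the run's mean compound activation plus 3 SD, cut at about 16% in these data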;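 also: peak over basal fluorescence ratio within a 140 s kinetic read after compound addition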
CHRM1 antagonist: antagonists of human M1 muscarinic receptor | P11229 | inhibition, % at 3 µM | 360,000 tested, 1.3% active | CHO-K1 hM1, Fluo-8 calcium fluorescence, ACh EC80 antagonist | AID 588852;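 active = percent inhibition above its own plate's cutoff, namely the mean of that plate's compound wells plus 3 SD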;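 also: peak over basal fluorescence ratio during 140 s after agonist addition; 0% = ACh EC80 plus DMSO and 100% = DMSO alone without agonist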
CHRM1 PAM: human CHRM1 positive allosteric modulation; P11229; activation, % at 3 µM; CHO-K1 hM1, Fluo-8 calcium fluorescence, ACh EC20; 0% = ACh EC20, 100% = maximal ACh; 360,000 tested, 0.088% active; in the data active = activation above about 19%, passing the limit was not always enough
CHRM5 PAM: positive allosteric modulators of human muscarinic M5 receptor. CHO-K1 hM5, Fluo-8 calcium, ACh EC20 PAM; 0% = ACh EC20, 100% = ACh EC100. 360,000 tested, 0.3% active. activation, % at 3 µM. P08912. AID 624038;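 active = activation above the run cutoff, the mean activation of all test compounds plus 3 SD, cut at about 18% in these data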
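System – CHO-K1 hM5 cells · Compound – 3 µM, single dose · Incubation – compound preincubation 140 s before EC20 acetylcholine addition · Technique – Fluo-8 calcium fluorescence · Measure – Max/basal fluorescence ratio as % of EC20–EC100 ACh window · Benchmarks – low control EC20 acetylcholine (0%), high control EC100 acetylcholine (100%) · Replication – singlicate, one well per test compound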
M5 ag: agonists of human muscarinic M5 receptor (CHRM5). P08912. CHO-K1 hM5 cells, Fluo-8 calcium fluorescence; 0% DMSO wells, 100% maximal acetylcholine response. activation, % at 3 µM. 360,000 tested, 0.19% active. AID 624037;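 active = activation above the run's mean over test compounds plus 3 SD, cut at about 23% in these data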;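 also: signal is peak over basal fluorescence ratio across the kinetic read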
* hit, by the source's call; . = no result given. Sampled rows, rich in hits. Any-hit rate of the full collection: about 2%.

SMILES | CHRM5 antagonist | CHRM1 agonist | CHRM1 antagonist | CHRM1 PAM | CHRM5 PAM | M5 ag
CC(=Cc1cccs1)C(=O)c1ccccc1 | 4.9 | -4.4 | 0.8 | -5.0 | -2.7 | -0.4
OCC1OC(n2cnc3c(NCc4ccco4)ncnc32)C(O)C1O (stereo not given) | 4.5 | -0.8 | -16.5 | 5.6 | 1.8 | -0.2
CCCCN(C)CCNC(=O)CN1C(=O)CSc2ccc(S(=O)(=O)N3CCOCC3)cc21 | 13.0 | -6.0 | 42.5* | -17.6 | -4.0 | -9.5
CCOC(=O)N(C)c1c(CC)nc2c(OCc3cc(Cl)cc(Cl)c3)cccn12 | 0.4 | -7.2 | -0.7 | -15.4 | -1.5 | -2.5
Cc1ccnc2nc(C(=O)OCC(=O)NC3CCCC(C)C3C)nn12 (stereo not given) | 4.9 | 0.6 | -22.8 | 29.6* | -3.8 | 1.1
CN(c1ccccc1)S(=O)(=O)c1cccc(C(=O)NC2CCCCC2)c1 | -1.6 | -2.5 | -3.0 | 4.3 | 0.8 | -1.8
CSc1cccc(NS(=O)(=O)c2cc(Br)cnc2N)c1 | 22.8 | -5.5 | 62.5* | -24.2 | -17.7 | -9.9
Cc1cccc2cc(-c3ccccc3)c(-c3ccccc3)c[n+]12 | 11.6 | -9.0 | 52.4* | -22.6 | -14.3 | -5.9
COc1ccc(S(=O)(=O)Nc2ccc(S(=O)(=O)NCC3CCCO3)cc2)cc1 (stereo not given) | 13.8 | 6.1 | 1.4 | 2.6 | -4.6 | 0.8
Cn1c(=O)c2c(-c3ccccc3)n(-c3ccc(N)cc3)cc2n(C)c1=O | 3.6 | -3.1 | -27.5 | 6.3 | 1.1 | 1.7
CCOc1ccccc1N1CCN(C(=O)c2cc(S(=O)(=O)N3CCCCC3)ccc2C)CC1 | 11.1 | -2.3 | 30.9* | -15.7 | -22.3 | 4.1
COc1ccc(Nc2nc(Cl)c(C=O)s2)cc1 | 18.7 | -2.6 | 36.7* | -16.6 | -21.1 | 0.8
COc1cccc(C(=O)N/N=C2/SCC(=O)N2CCc2ccc(OC)c(OC)c2)c1 | -4.3 | -6.2 | 13.2 | -7.1 | -3.3 | 1.8
CC1CCCN(CCCNC(=O)C2CCC(CNS(=O)(=O)c3cccc4nsnc34)CC2)C1 (stereo not given) | -5.8 | -4.8 | 45.0* | -19.0 | -2.9 | -11.1
CS(=O)(=O)c1cc(C(=O)O)cc(NCc2ccccc2)c1Oc1ccccc1 | 0.2 | -1.1 | -12.5 | 5.8 | -0.3 | 0.8
CN1C2CCC1CC(OC(c1ccccc1)c1ccccc1)C2 (stereo not given) | 99.1* | . | . | . | -33.4 | -17.8
CCOC(=O)C1CCCN(C(=O)CSc2nc(C)cc(C)n2)C1 (stereo not given) | 22.3 | 38.4* | 8.4 | -4.6 | -6.8 | 1.6
COc1ccc(/C=C/CN2CCC(Oc3ccc(C(=O)N4CCCCC4)cc3)CC2)cc1 | 34.7* | -4.5 | 43.7* | -20.4 | -15.4 | -7.7
CCOc1ccccc1OC(C)C(=O)Nc1ccc(S(=O)(=O)N2CCCC2)cc1 (stereo not given) | 3.2 | -5.8 | -2.5 | 1.8 | -2.9 | -3.4
COc1cc2[nH]c(=S)nc(NCc3ccccn3)c2cc1OC | 4.4 | -6.0 | 9.1 | 1.1 | -5.6 | 2.6
CN(C)S(=O)(=O)c1ccc(C(=O)Nc2nc(-c3cc4ccccc4o3)cs2)cc1 | 13.2 | 0.8 | 23.9* | -12.2 | -6.6 | 0.9
Cc1cc(/C=N/n2cnnc2)c(C)n1-c1ccc(OCc2ccc(Cl)cc2)cc1 | 24.6 | -0.4 | 37.5 | -15.1 | -14.8 | -4.6
COCC1CCN(C(=O)c2cc(COc3ccc(F)cc3Cl)on2)C1 (stereo not given) | -4.5 | -4.9 | -13.6 | 1.0 | -1.2 | -0.4
CS(=O)(=O)N(CC(=O)N1CCCCCC1)c1cccc([N+](=O)[O-])c1 | -8.8 | -4.5 | -9.7 | 11.5 | 18.4* | -1.9
COC(=O)COc1ccc(S(=O)(=O)NCc2ccncc2)cc1 | 27.9* | -1.0 | 23.2 | -10.2 | -16.6 | 7.4
SMILES | CHRM5 antagonist | CHRM1 agonist | CHRM1 antagonist | CHRM1 PAM | CHRM5 PAM | M5 ag
CCN(CC)C(=O)c1[nH]cnc1C(=O)NCC(=O)OCc1ccccc1 | 26.9* | 0.3 | 27.0 | -16.9 | -29.0 | 3.1
O=NN(C(=O)NC1CCC(C(=O)O)CC1)C1CCC(C(=O)O)CC1 (stereo not given) | -1.9 | -1.8 | 8.7 | -2.2 | -2.1 | 2.6
CCOC(=O)C1CCCN(Cc2nc(C3CC3)no2)C1 (stereo not given) | -0.4 | -1.1 | -10.8 | 7.0 | 6.7 | 0.7
COc1ccc(CN(C)C(=O)c2ccc(Oc3ccccc3)cc2)cc1F | 10.6 | -3.7 | -8.6 | 5.5 | -4.7 | -3.6
CCCNC(=O)C1(C)CCCN(C(=O)c2cccc(Cl)c2)C1 (stereo not given) | 13.2 | -4.3 | 7.6 | -3.7 | -6.2 | 1.3
CCCCc1ccc(S(=O)(=O)NC2CCS(=O)(=O)C2)cc1 (stereo not given) | 22.9 | -0.3 | -4.1 | -0.8 | 20.7* | 7.6
COc1cc(NC(=O)c2cccc3c(-c4cnn(C)c4)coc23)cc(OC)c1OC | 8.6 | 3.2 | 11.5 | -11.5 | -13.8 | 5.1
CCOc1ccccc1C(=O)OCC(=O)NCCNC(=O)COC(=O)c1ccccc1OCC | 21.1 | -2.2 | 3.5 | 20.4 | 37.7* | 2.2
COc1ccc(NC(=O)COC(=O)c2c3c(nc4ccccc24)CCCC3)cc1Cl | 10.0 | -3.6 | 22.4* | -9.8 | -49.0 | -6.6
CC(C)C[C@@H]1COc2cc(N3CCC[C@H]3CO)ccc2S(=O)(=O)N1 | -1.8 | . | . | . | 0.1 | 3.6
CC(Oc1ccccc1Cl)C(=O)Nc1ccc(S(=O)(=O)N2CCOCC2)cc1 (stereo not given) | 0.3 | -2.2 | -7.7 | 13.0 | 4.2 | 1.0
Cc1cc(C)c(S(=O)(=O)N2CCCC(C(=O)NCc3cccnc3)C2)c(C)c1 (stereo not given) | 12.8 | -4.3 | 34.2* | -15.9 | -6.3 | -4.7
Cc1c(N=NC2=C(O)CCCC2=O)c(=O)n(-c2ccccc2)n1C | 3.6 | -13.7 | 8.0 | -3.4 | -6.0 | -4.0
C[C@@H]1CN([C@@H](C)CO)C(=O)CCCn2cc(nn2)CO[C@H]1CN(C)S(=O)(=O)c1ccc(-c2ccccc2)cc1 | 11.8 | -5.5 | -4.6 | 1.8 | -2.2 | 1.0
O=C1c2ccccc2C(c2nnnn2-c2ccc3c(c2)OCCO3)N1CCCN1CCOCC1 (stereo not given) | 9.7 | . | . | . | -6.1 | -0.1
